Paper PMC7112766 (Science Advances, 2020)
Entries after “also recorded” stand apart in the source; their conditions may differ.

Experiments:
I-A^b = molecular target: T1, I-A^b (Mus musculus, UniProt P14434+P14483); test: MHC binding assay, inhibition of radiolabeled peptide binding, I-A^b
T1 sequence (P14434 24-256): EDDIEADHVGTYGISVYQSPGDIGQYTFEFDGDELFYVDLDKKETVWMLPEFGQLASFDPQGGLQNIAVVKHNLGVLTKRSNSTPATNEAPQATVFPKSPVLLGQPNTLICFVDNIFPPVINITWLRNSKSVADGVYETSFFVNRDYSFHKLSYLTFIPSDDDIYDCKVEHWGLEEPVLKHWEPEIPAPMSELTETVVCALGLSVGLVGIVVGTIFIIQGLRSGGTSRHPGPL
T1 sequence (P14483 28-265): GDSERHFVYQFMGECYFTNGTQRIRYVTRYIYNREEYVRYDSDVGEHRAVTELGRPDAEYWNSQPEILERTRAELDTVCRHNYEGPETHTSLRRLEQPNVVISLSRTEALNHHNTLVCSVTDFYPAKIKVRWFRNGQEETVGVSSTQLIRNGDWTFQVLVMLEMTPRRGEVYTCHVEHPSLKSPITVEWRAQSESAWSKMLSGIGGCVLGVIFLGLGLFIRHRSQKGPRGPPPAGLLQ
Summary of the method: (§1)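 Class II MHC affinity-purified from mouse B cell lymphoma LB27.4. Complexes captured on Y3JP antibody-coated plates; bound cpm counted by microscintillation. Six peptide concentrations over a 100,000-fold range, ≥3 independent experiments. IC50 is the concentration giving 50% probe inhibition; unlabeled probe is the positive control.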

I-A^d = molecular target: T2, I-A^d (Mus musculus, UniProt P01921+P04228); test: MHC binding assay, inhibition of radiolabeled peptide binding, I-A^d
T2 sequence (P04228 24-256): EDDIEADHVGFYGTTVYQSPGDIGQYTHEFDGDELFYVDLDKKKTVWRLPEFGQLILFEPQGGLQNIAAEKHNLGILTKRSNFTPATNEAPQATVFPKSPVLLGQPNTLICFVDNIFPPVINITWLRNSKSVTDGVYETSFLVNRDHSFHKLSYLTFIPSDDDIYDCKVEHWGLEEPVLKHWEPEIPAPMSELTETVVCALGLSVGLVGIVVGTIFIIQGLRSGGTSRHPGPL
T2 sequence (P01921 28-265): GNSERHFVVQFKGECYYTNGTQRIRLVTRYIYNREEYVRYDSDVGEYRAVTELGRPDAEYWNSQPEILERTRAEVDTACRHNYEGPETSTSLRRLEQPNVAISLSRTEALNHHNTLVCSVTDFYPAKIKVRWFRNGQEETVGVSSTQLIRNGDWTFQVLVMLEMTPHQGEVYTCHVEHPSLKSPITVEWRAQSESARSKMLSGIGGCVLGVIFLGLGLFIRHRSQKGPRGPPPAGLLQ
Summary of the method: as §1

I-E^d = molecular target: T3, I-E^d (Mus musculus, UniProt P01904+P01915); test: MHC binding assay, inhibition of radiolabeled peptide binding, I-E^d
T3 sequence (P01904 26-255): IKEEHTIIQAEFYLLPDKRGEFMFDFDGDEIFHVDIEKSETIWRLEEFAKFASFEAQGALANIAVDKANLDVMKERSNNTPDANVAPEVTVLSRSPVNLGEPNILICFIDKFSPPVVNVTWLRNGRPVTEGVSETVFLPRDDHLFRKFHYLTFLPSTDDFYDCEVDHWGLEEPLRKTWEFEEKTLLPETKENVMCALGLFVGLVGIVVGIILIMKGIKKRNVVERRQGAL
T3 sequence (P01915 27-264 limits assumed): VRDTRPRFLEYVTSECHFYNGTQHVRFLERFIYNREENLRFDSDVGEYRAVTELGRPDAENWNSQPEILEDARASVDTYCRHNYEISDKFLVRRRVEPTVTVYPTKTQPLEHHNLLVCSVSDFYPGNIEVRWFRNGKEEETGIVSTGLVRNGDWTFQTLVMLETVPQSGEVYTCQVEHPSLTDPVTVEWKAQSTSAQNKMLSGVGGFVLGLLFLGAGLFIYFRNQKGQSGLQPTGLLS

TFH cells = settings: mouse, in vivo
[1] = tested on: tetramer^+ CD44^hi CD4^+ T cells; settings: mouse, in vivo
splenocytes [2] = type: cell-based, mouse; settings: for IL-17A or IFNγ responses by ELISpot: 24 hours, 37°C
S. aureus = tested on: S. aureus; parameters: species or system S. aureus strain 923, a USA300 isolate; mice; settings: mouse, in vivo
splenocytes [3] = settings: mouse, in vivo

Compound | IC50 (I-A^b) [µM] | IFNγ response by ELISpot (splenocytes [2]) | IL-17A and IFNγ responses, mice expressing H-2^d compared with H-2^b (splenocytes [2]) | IL-17A response by ELISpot (splenocytes [2]) | IL-17A or IFNγ responses by ELISpot (splenocytes [2]) | also measured
CC[C@H](C)[C@H](NC(=O)[C@H](CCC(=O)O)NC(=O)[C@H](Cc1c[nH]cn1)NC(=O)[C@@H](NC(=O)[C@H](CCCCN)NC(=O)[C@H](Cc1c[nH]c2ccccc12)NC(=O)[C@H](CC(N)=O)NC(=O)[C@@H](NC(=O)[C@H](CCC(=O)O)NC(=O)[C@@H](N)Cc1ccc(O)cc1)C(C)C)[C@@H](C)O)C(=O)N[C@@H](CCCCN)C(=O)N[C@H](C(=O)N[C@@H](CCCCN)C(=O)NCC(=O)N[C@@H](Cc1c[nH]cn1)C(=O)N[C@@H](CC(N)=O)C(=O)O)C(C)C [LkT/C] | 17.3 |  |  |  |  | IC50 (I-A^d): 3.21 µM; IC50 (I-E^d): 0.0022 µM
CC[C@H](C)[C@H](N)C(=O)NCC(=O)NCC(=O)N[C@@H](CC(N)=O)C(=O)NCC(=O)N[C@@H](CO)C(=O)N[C@@H](Cc1ccccc1)C(=O)N[C@@H](CC(N)=O)C(=O)N[C@@H](Cc1ccc(O)cc1)C(=O)N[C@@H](CO)C(=O)N[C@@H](CCCCN)C(=O)N[C@H](C(=O)N[C@H](C(=O)N[C@@H](CO)C(=O)N[C@@H](Cc1ccc(O)cc1)C(=O)N[C@H](C(=O)O)[C@@H](C)O)[C@@H](C)CC)[C@@H](C)O [LukE153–168] | 0.586 |  |  |  |  | 
CC(C)[C@H](NC(=O)CNC(=O)[C@H](Cc1c[nH]c2ccccc12)NC(=O)[C@@H](N)CCCCN)C(=O)N[C@@H](CCCCN)C(=O)N[C@@H](C)C(=O)N[C@@H](CC(N)=O)C(=O)N[C@@H](CCC(=O)O)C(=O)N[C@@H](Cc1ccccc1)C(=O)N[C@H](C(=O)N[C@H](C(=O)N1CCC[C@H]1C(=O)N[C@@H](CC(=O)O)C(=O)NCC(=O)N[C@@H](CCCCN)C(=O)N[C@@H](CCCCN)C(=O)O)[C@@H](C)O)C(C)C [LukE185–200] | 4.05 |  |  |  |  | 
LukE: leukotoxin E, His-tagged, purified from E. coli; antigen and vaccine |  | weaker IFNγ; also recorded: moderate IFNg responses | significantly stronger IL-17A and IFNγ responses | strongest IL-17A responses; also recorded: strong IL-17A responses | minimal IL-17A or IFNγ responses; also recorded: no detectable responses | LukE-specific TFH cells after vaccination (TFH cells): expanded a population of LukE-specific TFH cells; also recorded: expansion of LukE-specific TFH cells; LukE-specific tetramer^+ CD44^hi CD4^+ T cells after vaccination [1]: high frequencies; also recorded: strong LukE-specific T cell responses; reduction of lesion size compared with control mice (S. aureus): approximately 40%; protection against dermonecrosis (lesion size) after vaccination (S. aureus; sc): moderately strong protection against dermonecrosis; also recorded: weaker protection; IL-17A and IFNγ responses, vaccination compared with SSTI (splenocytes [3]): stronger IL-17A and IFNγ responses; LukE-specific IL-17A response after vaccination (splenocytes [3]): no differences in LukE-specific IL-17A responses
LukS-PV: leukocidin S-PV, purified from E. coli, GST removed; sae-regulated antigen |  | weaker IFNγ; also recorded: moderate IFNg responses | significantly stronger IL-17A and IFNγ responses | strongest IL-17A responses; also recorded: strong IL-17A responses | minimal IL-17A or IFNγ responses; also recorded: no detectable responses | 
